Measured values reported in ChEMBL document CHEMBL1129929, “Analogues of methotrexate in rheumatoid arthritis. 1. Effects of 10-deazaaminopterin analogues on type II collagen-induced arthritis in mice” (J Med Chem, 1997).
Blank lines part the entries; values can stand above or below the compound they belong to.

Experiments:
Mus musculus [1] = assay: Tested for antiinflammatory activity on mouse type II collagen arthritis as Paw swelling* of all animals in each group on day 44 at intraperitoneal dose of 12 mg/kg; type: functional
In short: (§1)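 DBA/1 mice immunized with bovine type II collagen (Courtenay method, modified), antigen booster at day 21. Compounds given ip from 2 days before the first collagen challenge, then every 2 days. Hind paw dimensions (mm) measured for both limbs of all animals, expressed as mean ± SD. Eight mice per dose; untreated controls pooled from four experiments (48 animals).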

Mus musculus [2] = assay: Tested for antiinflammatory activity on mouse type II collagen arthritis as Paw swelling* of all animals in each group on 30 at intraperitoneal dose of 18 mg/kg; type: functional
In short: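 DBA/1 mice were challenged with bovine type II collagen and boosted on day 21. Dosing was ip from 2 days before the initial challenge, then every 2 days, with eight animals per dose. Hind paw dimensions (mm) were measured for both limbs of all animals and given as mean ± SD. Untreated controls were pooled from four experiments (48 animals).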

Mus musculus [3] = assay: Incidence of disease(mouse type II collagen arthritis) was scored as the percentage of animals within each experimental group that exhibited joint or limb inflammation on day 30 at intraperitoneal of dose 18 mg/kg; type: functional
In short: (§2)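 DBA/1 mice were immunized with bovine type II collagen (modified Courtenay method), with a collagen booster on day 21. Compounds were given ip starting 2 days before the first collagen challenge and every 2 days thereafter. Incidence was the percentage of animals per group with joint or limb inflammation, scored on days 23, 30, 37 and 44.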

Mus musculus [4] = assay: Tested for antiinflammatory activity on mouse type II collagen arthritis as Paw swelling* of all animals in each group on day 23 at intraperitoneal dose of 18 mg/kg; type: functional; in short: as §1
Mus musculus [5] = assay: Tested for antiinflammatory activity on mouse type II collagen arthritis as Paw swelling* of all animals in each group on day 37 at intraperitoneal dose of 12 mg/kg; type: functional; in short: as §1
Mus musculus [6] = assay: Incidence of disease(mouse type II collagen arthritis) was scored as the percentage of animals within each experimental group that exhibited joint or limb inflammation on day 37 at intraperitoneal of dose 12 mg/kg; type: functional; in short: as §2
Mus musculus [7] = assay: Incidence of disease(mouse type II collagen arthritis) was scored as the percentage of animals within each experimental group that exhibited joint or limb inflammation on day 37 at intraperitoneal of dose 18 mg/kg; type: functional; in short: as §2
Mus musculus [8] = assay: Tested for antiinflammatory activity on mouse type II collagen arthritis as Paw swelling* of all animals in each group on day 44 at intraperitoneal dose of 18 mg/kg; type: functional; in short: as §1
Mus musculus [9] = assay: Incidence of disease(mouse type II collagen arthritis) was scored as the percentage of animals within each experimental group that exhibited joint or limb inflammation on day 44 at intraperitoneal of dose 12 mg/kg; type: functional; in short: as §2
Mus musculus [10] = assay: Incidence of disease(mouse type II collagen arthritis) was scored as the percentage of animals within each experimental group that exhibited joint or limb inflammation on day 23 at intraperitoneal dose of 18 mg/kg; type: functional; in short: as §2
Mus musculus [11] = assay: Tested for antiinflammatory activity on mouse type II collagen arthritis as Paw swelling* of all animals in each group on day 37 at intraperitoneal dose of 18 mg/kg; type: functional; in short: as §1
Mus musculus [12] = assay: Incidence of disease(mouse type II collagen arthritis) was scored as the percentage of animals within each experimental group that exhibited joint or limb inflammation on day 30 at intraperitoneal of dose 12 mg/kg; type: functional; in short: as §2
Mus musculus [13] = assay: Tested for antiinflammatory activity on mouse type II collagen arthritis as Paw swelling* of all animals in each group on day 23 at intraperitoneal dose of 12 mg/kg; type: functional; in short: as §1
Mus musculus [14] = assay: Incidence of disease(mouse type II collagen arthritis) was scored as the percentage of animals within each experimental group that exhibited joint or limb inflammation on day 44 at intraperitoneal of dose 18 mg/kg; type: functional; in short: as §2
Mus musculus [15] = assay: Tested for antiinflammatory activity on mouse type II collagen arthritis as Paw swelling* of all animals in each group on day 30 at intraperitoneal dose of 12 mg/kg; type: functional; in short: as §1
Mus musculus [16] = assay: Incidence of disease(mouse type II collagen arthritis) was scored as the percentage of animals within each experimental group that exhibited joint or limb inflammation on day 23 at intraperitoneal dose of 12 mg/kg; type: functional; in short: as §2
Mus musculus [17] = assay: Tested for antiinflammatory activity on mouse type II collagen arthritis as Paw swelling* of all animals in each group on day 44 at intraperitoneal dose of 9 mg/kg; type: functional; in short: as §1
Mus musculus [18] = assay: Tested for antiinflammatory activity on mouse type II collagen arthritis as Paw swelling* of all animals in each group on day 44 at intraperitoneal dose of 15 mg/kg; type: functional; in short: as §1
Mus musculus [19] = assay: Tested for antiinflammatory activity on mouse type II collagen arthritis as Paw swelling* of all animals in each group on day 37 at intraperitoneal dose of 15 mg/kg; type: functional; in short: as §1
Mus musculus [20] = assay: Incidence of disease(mouse type II collagen arthritis) was scored as the percentage of animals within each experimental group that exhibited joint or limb inflammation on day 37 at intraperitoneal of dose 15 mg/kg; type: functional; in short: as §2
Mus musculus [21] = assay: Tested for antiinflammatory activity on mouse type II collagen arthritis as Paw swelling* of all animals in each group on day 30 at intraperitoneal dose of 15 mg/kg; type: functional; in short: as §1
[22] = Concentration required to inhibit the growth of chang liver cells; type: functional; settings: Homo sapiens
Mus musculus [23] = assay: Incidence of disease(mouse type II collagen arthritis) was scored as the percentage of animals within each experimental group that exhibited joint or limb inflammation on day 30 at intraperitoneal of dose 9 mg/kg; type: functional; in short: as §2
L1210 = assay: Concentration required to inhibit the growth of L1210 cells; type: functional, cell-based; settings: Mus musculus
Mus musculus [24] = assay: Tested for antiinflammatory activity on mouse type II collagen arthritis as Paw swelling* of all animals in each group on day 37 at intraperitoneal dose of 9 mg/kg; type: functional; in short: as §1
Mus musculus [25] = assay: Incidence of disease(mouse type II collagen arthritis) was scored as the percentage of animals within each experimental group that exhibited joint or limb inflammation on day 44 at intraperitoneal of dose 9 mg/kg; type: functional; in short: as §2
Mus musculus [26] = assay: Tested for antiinflammatory activity on mouse type II collagen arthritis as Paw swelling* of all animals in each group on day 23 at intraperitoneal dose of 9 mg/kg; type: functional; in short: as §1
Mus musculus [27] = assay: Incidence of disease(mouse type II collagen arthritis) was scored as the percentage of animals within each experimental group that exhibited joint or limb inflammation on day 23 at intraperitoneal dose of 9 mg/kg; type: functional; in short: as §2
Mus musculus [28] = assay: Incidence of disease(mouse type II collagen arthritis) was scored as the percentage of animals within each experimental group that exhibited joint or limb inflammation on day 23 at intraperitoneal dose of 15 mg/kg; type: functional; in short: as §2
Mus musculus [29] = assay: Incidence of disease(mouse type II collagen arthritis) was scored as the percentage of animals within each experimental group that exhibited joint or limb inflammation on day 30 at intraperitoneal of dose 15 mg/kg; type: functional; in short: as §2
Mus musculus [30] = assay: Incidence of disease(mouse type II collagen arthritis) was scored as the percentage of animals within each experimental group that exhibited joint or limb inflammation on day 37 at intraperitoneal of dose 9 mg/kg; type: functional; in short: as §2
Mus musculus [31] = assay: Tested for antiinflammatory activity on mouse type II collagen arthritis as Paw swelling* of all animals in each group on day 23 at intraperitoneal dose of 15 mg/kg; type: functional; in short: as §1
Mus musculus [32] = assay: Incidence of disease(mouse type II collagen arthritis) was scored as the percentage of animals within each experimental group that exhibited joint or limb inflammation on day 44 at intraperitoneal of dose 15 mg/kg; type: functional; in short: as §2
Mus musculus [33] = assay: Tested for antiinflammatory activity on mouse type II collagen arthritis as Paw swelling* of all animals in each group on day 30 at intraperitoneal dose of 9 mg/kg; type: functional; in short: as §1

SMILES: CCC(Cc1cnc2nc(N)nc(N)c2n1)c1ccc(C(=O)N[C@@H](CCC(=O)O)C(=O)O)cc1 (some centres not stated) [EDATREXATE]
Paw swelling (Mus musculus [1]): 2.32 mm | Paw swelling (Mus musculus [2]): 2.24 mm | Animals (Mus musculus [3]): 0% | Paw swelling (Mus musculus [4]): 2.18 mm | Paw swelling (Mus musculus [5]): 2.34 mm | Animals (Mus musculus [6]): 38% | Animals (Mus musculus [7]): 12% | Paw swelling (Mus musculus [8]): 2.18 mm | Animals (Mus musculus [9]): 50% | Animals (Mus musculus [10]): 12% | Paw swelling (Mus musculus [11]): 2.19 mm | Animals (Mus musculus [12]): 25% | Paw swelling (Mus musculus [13]): 2.26 mm | Animals (Mus musculus [14]): 12% | Paw swelling (Mus musculus [15]): 2.28 mm | Animals (Mus musculus [16]): 25%

IC50 (L1210): 3.7 nM
SMILES: Nc1nc(N)c2nc(CCc3ccc(C(=O)N[C@@H](CCC(=O)O)C(=O)O)cc3)cnc2n1
Paw swelling (Mus musculus [17]): 2.32 mm | Paw swelling (Mus musculus [18]): 2.3 mm | Paw swelling (Mus musculus [19]): 2.29 mm | Animals (Mus musculus [20]): 50% | Paw swelling (Mus musculus [1]): 2.33 mm | Paw swelling (Mus musculus [21]): 2.31 mm | IC50 [22]: 98 nM | Animals (Mus musculus [23]): 38% | Paw swelling (Mus musculus [24]): 2.28 mm | Animals (Mus musculus [25]): 50% | Paw swelling (Mus musculus [5]): 2.31 mm | Animals (Mus musculus [6]): 50% | Paw swelling (Mus musculus [26]): 2.19 mm | Animals (Mus musculus [9]): 62% | Animals (Mus musculus [27]): 25% | Animals (Mus musculus [12]): 50% | Animals (Mus musculus [28]): 0% | Animals (Mus musculus [29]): 38% | Animals (Mus musculus [30]): 38% | Paw swelling (Mus musculus [31]): 2.2 mm | Animals (Mus musculus [32]): 38% | Paw swelling (Mus musculus [13]): 2.21 mm | Paw swelling (Mus musculus [15]): 2.36 mm | Paw swelling (Mus musculus [33]): 2.32 mm | Animals (Mus musculus [16]): 12%
